Test results from ChEMBL document CHEMBL1135728, “Bis(1H-2-indolyl)methanones as a novel class of inhibitors of the platelet-derived growth factor receptor kinase” (J Med Chem, 2002).

Legend:
[1] = target: Platelet-derived growth factor receptor (Homo sapiens, UniProt P09619+P16234); assay: Antitumor activity measured by the inhibition of platelet-derived growth factor receptor autophosphorylation in intact Swiss 3T3 cells; type: cell-based
Method in brief: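 Quiescent Swiss 3T3 fibroblasts moved to serum-free DMEM and exposed to compound in DMSO (final 1%) for 2 h. They were then stimulated with 100 ng/mL human recombinant PDGF-BB for 10 min at room temperature and lysed. Autophosphorylation was read by immunoblotting. Four to eight concentrations were tested across 2 orders of magnitude, and IC50 came from curve fitting over three independent experiments.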

[2] = target: Epidermal growth factor receptor (Homo sapiens, UniProt P00533); assay: Inhibition of Epidermal growth factor receptor autophosphorylation in A431 cells; type: cell-based, A-431
Method in brief: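 A431 cells, starved overnight in serum-free medium, were exposed to compound for 2 h and then stimulated with 100 ng/mL EGF for 10 min. Cells were extracted in lysis buffer (Hepes pH 7.5, 1% Triton), and EGFR tyrosine autophosphorylation was read by immunoblotting.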

[3] = target: Fibroblast growth factor receptor 1 (Homo sapiens, UniProt P11362); assay: Inhibition of Fibroblast growth factor receptor 1 autophosphorylation in PAE cells; type: cell-based, Sus scrofa
[4] = target: T1, Beta-adrenergic receptor kinase 1 (Homo sapiens, UniProt P25098); assay: Inhibition of G-protein coupled receptor kinase 2 (GRK2) in vitro phosphorylation
T1 sequence (P25098 whole entry): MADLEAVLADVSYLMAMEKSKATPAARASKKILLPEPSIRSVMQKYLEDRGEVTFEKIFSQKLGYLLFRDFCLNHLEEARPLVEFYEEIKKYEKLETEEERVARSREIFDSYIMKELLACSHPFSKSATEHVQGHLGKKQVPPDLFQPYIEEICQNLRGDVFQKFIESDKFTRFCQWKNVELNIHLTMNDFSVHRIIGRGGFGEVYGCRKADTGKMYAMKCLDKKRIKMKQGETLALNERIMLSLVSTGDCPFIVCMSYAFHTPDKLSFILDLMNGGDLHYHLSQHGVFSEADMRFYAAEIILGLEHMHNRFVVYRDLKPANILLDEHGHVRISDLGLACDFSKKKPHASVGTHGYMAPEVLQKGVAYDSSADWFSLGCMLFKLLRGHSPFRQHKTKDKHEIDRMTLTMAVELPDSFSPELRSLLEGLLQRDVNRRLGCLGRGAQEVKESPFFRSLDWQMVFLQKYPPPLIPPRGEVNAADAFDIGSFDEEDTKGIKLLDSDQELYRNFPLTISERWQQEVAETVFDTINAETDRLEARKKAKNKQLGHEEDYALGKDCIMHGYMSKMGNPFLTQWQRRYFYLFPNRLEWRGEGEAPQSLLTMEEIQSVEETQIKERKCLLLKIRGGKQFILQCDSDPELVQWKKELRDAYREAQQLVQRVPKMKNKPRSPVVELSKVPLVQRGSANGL
Method in brief: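 GRK2 was assayed in vitro using lysates of GRK2-overexpressing 293 cells as the kinase source. Rhodopsin purified from bovine rod outer segments served as substrate.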

[5] = target: Platelet-derived growth factor receptor alpha (Homo sapiens, UniProt P16234); assay: Inhibition of Platelet-derived growth factor receptor alpha autophosphorylation in PAE cells; type: cell-based, Sus scrofa
Method in brief: (§1)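 Porcine aortic endothelial cells expressing human PDGF α- or β-receptor were used. Receptor autophosphorylation in the intact cells was read by immunoblotting.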

[6] = target: T2, Platelet-derived growth factor receptor beta (Homo sapiens, UniProt P09619); assay: Inhibition of Platelet-derived growth factor receptor beta autophosphorylation in PAE cells; type: cell-based, Sus scrofa; method in brief: as §1
[7] = target: T2, Platelet-derived growth factor receptor beta; assay: Inhibition of Platelet-derived growth factor receptor beta kinase activity in Sf9-expressed GST-fusion protein
Method in brief: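 A constitutively active GST fusion of the PDGFβ-receptor cytoplasmic domain was expressed in Sf9 cells. The isolated fusion protein was tested in an in vitro autophosphorylation assay at 10 µM ATP.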

[8] = target: T2, Platelet-derived growth factor receptor beta; assay: Inhibition of purified Platelet-derived growth factor receptor beta kinase activity
Method in brief: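 PDGFβ-receptor kinase was purified from membranes of a receptor-overexpressing cell line. Inhibition was tested in an in vitro autophosphorylation assay at 10 µM ATP.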

[9] = Inhibition of Protein kinase C isoforms epsilon and iota in vitro phosphorylation
Method in brief: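 RGS-His6-tagged PKC isoforms were expressed transiently in COS-7 cells and purified from lysate on Ni-NTA, with imidazole elution. Reactions ran 10 min at 30 °C, and phosphocellulose-bound radioactivity was counted.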

[10] = target: T3, Protein kinase C epsilon type (Homo sapiens, UniProt Q02156); assay: Inhibition of His-tagged Protein kinase C epsilon over-expressed in COS7 cells; type: cell-based, COS-7
T3 sequence (Q02156 whole entry): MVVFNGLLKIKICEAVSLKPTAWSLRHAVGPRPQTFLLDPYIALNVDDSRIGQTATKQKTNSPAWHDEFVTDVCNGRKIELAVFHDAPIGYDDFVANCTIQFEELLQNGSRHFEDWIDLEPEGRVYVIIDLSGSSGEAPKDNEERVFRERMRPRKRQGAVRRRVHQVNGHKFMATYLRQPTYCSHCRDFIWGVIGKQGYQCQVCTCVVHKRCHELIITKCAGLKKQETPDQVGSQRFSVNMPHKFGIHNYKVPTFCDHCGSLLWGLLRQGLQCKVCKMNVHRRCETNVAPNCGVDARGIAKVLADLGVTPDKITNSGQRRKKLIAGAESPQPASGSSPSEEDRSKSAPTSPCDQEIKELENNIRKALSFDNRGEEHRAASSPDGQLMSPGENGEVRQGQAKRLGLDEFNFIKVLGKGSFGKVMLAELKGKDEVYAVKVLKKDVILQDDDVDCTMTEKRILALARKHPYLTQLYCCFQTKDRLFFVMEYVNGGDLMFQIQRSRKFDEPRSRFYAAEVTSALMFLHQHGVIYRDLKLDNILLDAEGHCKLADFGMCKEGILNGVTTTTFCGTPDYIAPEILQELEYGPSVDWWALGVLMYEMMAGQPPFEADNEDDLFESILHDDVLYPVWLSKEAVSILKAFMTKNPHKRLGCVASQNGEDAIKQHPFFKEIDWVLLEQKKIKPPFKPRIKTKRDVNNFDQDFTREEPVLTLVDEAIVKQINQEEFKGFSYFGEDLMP
Method in brief: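 RGS-His6-tagged PKC was transiently expressed in COS-7 cells, purified on Ni-NTA agarose and eluted with 500 mM imidazole. Reactions ran 10 min at 30 °C; phosphocellulose binding and scintillation counting gave the read-out.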

[11] = target: Proto-oncogene tyrosine-protein kinase Src (Homo sapiens, UniProt P12931); assay: Inhibition of Src protein tyrosine kinase
Method in brief: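 Src-dependent tyrosine phosphorylation was measured in intact src-transformed NIH3T3 fibroblasts, with immunoblot read-out.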

T2 sequence (P09619 whole entry, the tested form may be a part): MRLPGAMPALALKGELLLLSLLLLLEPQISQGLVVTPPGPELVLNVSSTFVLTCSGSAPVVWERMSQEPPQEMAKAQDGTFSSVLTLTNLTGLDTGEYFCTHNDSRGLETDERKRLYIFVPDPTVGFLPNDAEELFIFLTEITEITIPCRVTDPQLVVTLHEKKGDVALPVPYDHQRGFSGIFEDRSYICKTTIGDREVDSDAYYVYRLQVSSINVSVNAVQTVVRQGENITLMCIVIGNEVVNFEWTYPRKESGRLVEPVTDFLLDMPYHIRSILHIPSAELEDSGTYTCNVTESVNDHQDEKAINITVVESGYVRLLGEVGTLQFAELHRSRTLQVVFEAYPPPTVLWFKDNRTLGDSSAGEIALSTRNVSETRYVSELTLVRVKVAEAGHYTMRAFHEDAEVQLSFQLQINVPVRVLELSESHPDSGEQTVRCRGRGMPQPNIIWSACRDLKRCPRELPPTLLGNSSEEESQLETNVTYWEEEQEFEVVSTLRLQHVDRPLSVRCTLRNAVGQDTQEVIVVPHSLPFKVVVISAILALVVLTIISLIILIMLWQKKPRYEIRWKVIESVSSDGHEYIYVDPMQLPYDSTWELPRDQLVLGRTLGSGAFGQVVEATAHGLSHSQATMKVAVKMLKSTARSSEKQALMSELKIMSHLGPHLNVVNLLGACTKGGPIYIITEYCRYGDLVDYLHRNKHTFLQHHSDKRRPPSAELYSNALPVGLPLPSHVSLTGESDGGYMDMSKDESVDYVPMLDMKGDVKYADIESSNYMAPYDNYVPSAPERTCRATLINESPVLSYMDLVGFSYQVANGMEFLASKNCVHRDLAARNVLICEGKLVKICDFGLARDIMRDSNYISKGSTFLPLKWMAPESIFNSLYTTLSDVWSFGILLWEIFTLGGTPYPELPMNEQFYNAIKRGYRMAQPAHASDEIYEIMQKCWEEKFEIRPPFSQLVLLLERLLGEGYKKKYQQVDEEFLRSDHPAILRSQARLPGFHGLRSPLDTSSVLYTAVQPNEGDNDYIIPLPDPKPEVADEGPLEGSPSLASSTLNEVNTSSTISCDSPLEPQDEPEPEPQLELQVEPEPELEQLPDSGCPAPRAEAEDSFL
Sequence of Proto-oncogene tyrosine-protein kinase Src (P12931 2-536 limits assumed): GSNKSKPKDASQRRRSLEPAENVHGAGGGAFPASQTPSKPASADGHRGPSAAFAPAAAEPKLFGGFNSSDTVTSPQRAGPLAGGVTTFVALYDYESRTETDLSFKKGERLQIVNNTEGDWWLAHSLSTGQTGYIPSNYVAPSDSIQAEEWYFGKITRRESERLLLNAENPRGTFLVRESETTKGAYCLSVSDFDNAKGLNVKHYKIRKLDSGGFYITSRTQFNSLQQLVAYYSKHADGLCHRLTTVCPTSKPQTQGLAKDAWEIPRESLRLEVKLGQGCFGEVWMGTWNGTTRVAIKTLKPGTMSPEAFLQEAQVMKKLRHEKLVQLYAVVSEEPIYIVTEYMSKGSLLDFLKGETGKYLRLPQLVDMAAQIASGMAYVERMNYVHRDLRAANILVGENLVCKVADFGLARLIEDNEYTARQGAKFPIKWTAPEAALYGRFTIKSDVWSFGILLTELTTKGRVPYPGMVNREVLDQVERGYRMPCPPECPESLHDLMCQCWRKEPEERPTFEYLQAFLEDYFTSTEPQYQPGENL
Sequence of Platelet-derived growth factor receptor alpha (P16234 whole entry): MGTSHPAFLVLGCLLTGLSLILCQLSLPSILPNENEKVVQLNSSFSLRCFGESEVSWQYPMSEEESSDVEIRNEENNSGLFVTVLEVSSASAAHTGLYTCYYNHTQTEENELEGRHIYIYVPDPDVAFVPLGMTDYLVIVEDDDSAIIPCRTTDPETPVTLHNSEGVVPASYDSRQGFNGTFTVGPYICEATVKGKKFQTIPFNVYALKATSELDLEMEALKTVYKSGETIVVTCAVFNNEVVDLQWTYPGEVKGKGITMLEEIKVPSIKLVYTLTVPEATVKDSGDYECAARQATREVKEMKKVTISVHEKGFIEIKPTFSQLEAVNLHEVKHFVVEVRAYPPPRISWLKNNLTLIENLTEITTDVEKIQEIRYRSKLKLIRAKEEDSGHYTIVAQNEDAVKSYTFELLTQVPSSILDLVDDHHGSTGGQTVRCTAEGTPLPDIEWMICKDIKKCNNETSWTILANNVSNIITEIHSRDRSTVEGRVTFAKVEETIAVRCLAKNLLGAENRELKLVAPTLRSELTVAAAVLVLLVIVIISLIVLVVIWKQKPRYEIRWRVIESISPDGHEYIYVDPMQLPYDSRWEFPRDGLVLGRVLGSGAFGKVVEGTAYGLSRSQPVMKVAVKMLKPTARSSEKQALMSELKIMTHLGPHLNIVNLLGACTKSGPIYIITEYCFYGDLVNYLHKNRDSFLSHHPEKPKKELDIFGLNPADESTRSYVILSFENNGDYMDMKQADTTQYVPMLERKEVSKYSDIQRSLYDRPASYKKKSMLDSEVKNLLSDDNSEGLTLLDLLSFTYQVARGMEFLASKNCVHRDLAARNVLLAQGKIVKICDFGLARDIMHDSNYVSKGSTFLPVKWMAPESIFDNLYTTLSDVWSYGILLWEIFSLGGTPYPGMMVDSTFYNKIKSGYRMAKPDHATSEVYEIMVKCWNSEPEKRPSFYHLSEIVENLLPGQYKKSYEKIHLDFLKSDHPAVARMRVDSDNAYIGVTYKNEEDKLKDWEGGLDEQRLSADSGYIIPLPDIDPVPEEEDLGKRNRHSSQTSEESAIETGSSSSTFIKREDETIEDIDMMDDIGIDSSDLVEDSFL
Sequence of Fibroblast growth factor receptor 1 (P11362 whole entry): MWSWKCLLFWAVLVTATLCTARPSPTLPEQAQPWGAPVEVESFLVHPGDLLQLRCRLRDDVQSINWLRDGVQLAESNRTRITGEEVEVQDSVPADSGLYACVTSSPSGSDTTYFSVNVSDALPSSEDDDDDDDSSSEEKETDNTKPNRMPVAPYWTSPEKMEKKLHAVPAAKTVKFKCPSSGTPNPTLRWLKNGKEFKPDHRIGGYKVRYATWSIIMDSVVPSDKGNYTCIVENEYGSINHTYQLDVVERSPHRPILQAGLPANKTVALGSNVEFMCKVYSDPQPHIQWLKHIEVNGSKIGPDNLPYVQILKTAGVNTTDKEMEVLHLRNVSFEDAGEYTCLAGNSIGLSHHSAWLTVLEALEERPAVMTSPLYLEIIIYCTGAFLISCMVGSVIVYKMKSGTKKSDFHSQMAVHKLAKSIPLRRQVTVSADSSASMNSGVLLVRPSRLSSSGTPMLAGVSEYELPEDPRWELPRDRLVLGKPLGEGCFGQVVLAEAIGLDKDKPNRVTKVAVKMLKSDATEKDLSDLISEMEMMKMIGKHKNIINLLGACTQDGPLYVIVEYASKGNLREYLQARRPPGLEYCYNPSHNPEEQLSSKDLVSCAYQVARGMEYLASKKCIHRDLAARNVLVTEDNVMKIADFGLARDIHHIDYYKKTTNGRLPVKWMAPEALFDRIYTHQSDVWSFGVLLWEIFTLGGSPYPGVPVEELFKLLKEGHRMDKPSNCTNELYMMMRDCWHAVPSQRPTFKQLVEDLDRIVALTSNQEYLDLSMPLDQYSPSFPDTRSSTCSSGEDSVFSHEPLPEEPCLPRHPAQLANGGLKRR
Sequence of Epidermal growth factor receptor (P00533 whole entry): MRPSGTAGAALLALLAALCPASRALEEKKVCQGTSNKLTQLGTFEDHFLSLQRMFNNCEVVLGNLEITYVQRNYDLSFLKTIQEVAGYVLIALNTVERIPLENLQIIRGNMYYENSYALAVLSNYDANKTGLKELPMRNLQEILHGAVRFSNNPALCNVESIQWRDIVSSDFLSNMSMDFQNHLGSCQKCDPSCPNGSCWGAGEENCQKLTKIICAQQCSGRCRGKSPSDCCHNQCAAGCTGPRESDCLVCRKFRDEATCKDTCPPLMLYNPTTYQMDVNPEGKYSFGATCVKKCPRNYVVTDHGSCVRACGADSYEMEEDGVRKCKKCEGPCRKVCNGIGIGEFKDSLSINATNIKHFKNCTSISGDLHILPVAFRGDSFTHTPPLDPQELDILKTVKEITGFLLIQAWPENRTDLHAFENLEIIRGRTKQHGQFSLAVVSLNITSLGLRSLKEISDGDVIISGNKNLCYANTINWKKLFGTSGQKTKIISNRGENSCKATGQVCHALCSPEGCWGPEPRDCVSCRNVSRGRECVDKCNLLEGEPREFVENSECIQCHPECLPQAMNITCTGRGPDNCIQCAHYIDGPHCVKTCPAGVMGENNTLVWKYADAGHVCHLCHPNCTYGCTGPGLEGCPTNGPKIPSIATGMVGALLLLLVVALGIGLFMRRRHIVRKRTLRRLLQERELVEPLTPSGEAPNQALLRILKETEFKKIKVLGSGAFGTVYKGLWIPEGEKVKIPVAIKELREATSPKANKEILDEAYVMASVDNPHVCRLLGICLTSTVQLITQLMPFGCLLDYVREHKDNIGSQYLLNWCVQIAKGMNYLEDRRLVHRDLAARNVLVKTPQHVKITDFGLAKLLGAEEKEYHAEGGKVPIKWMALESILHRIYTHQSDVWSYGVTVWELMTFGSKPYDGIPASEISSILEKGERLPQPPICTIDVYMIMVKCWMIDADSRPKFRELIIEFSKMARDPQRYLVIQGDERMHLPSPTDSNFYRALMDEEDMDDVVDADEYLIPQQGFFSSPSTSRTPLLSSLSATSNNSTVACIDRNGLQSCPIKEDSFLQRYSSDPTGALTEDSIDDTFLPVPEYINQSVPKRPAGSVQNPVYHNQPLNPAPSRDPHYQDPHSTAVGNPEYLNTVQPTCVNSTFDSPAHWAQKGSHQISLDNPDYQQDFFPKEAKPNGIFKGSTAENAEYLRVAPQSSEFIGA

SMILES	IC50 [1] [µM]	also measured
CCCC(=O)Oc1ccc2[nH]c(C(=O)c3cc4ccccc4[nH]3)cc2c1	1.1	–
O=C(c1cc2ccccc2[nH]1)c1cc2cc(OC(=O)c3ccco3)ccc2[nH]1	0.6	–
CCOc1ccc2[nH]c(C(=O)c3cc4ccccc4[nH]3)cc2c1	2.3	–
COc1ccc2[nH]c(C(=O)c3cc4ccccc4s3)cc2c1	1	–
CC(Oc1ccc2[nH]c(C(=O)c3cc4ccccc4[nH]3)cc2c1)c1ccccc1 (stereo not drawn)	> 30	–
O=C(c1cc2ccccc2[nH]1)c1cc2cc(OCCN3CCOCC3)ccc2[nH]1	2.5	–
O=C(Oc1ccc2[nH]c(C(=O)c3cc4ccccc4[nH]3)cc2c1)c1ccc(-c2ccccc2)cc1	1.7	–
CN(C)CCOc1ccc2[nH]c(C(=O)c3cc4ccccc4[nH]3)cc2c1	0.8	–
CCOc1ccc(C(=O)Oc2ccc3[nH]c(C(=O)c4cc5ccccc5[nH]4)cc3c2)cc1	1.3	–
O=C(Oc1ccc2[nH]c(C(=O)c3cc4ccccc4[nH]3)cc2c1)c1ccc2ccccc2n1	0.4	–
COc1cccc2cc(C(=O)c3cc4ccccc4[nH]3)[nH]c12	> 30	–
O=C(c1cc2ccccc2[nH]1)c1cc2cc(OCC3CCCCC3)ccc2[nH]1	> 30	–
O=C(Oc1ccc2[nH]c(C(=O)c3cc4ccccc4[nH]3)cc2c1)c1ccc([N+](=O)[O-])cc1	0.9	–
O=C(c1cc2ccccc2[nH]1)c1cc2cc(OC(=O)c3ccccc3C(=O)c3ccccc3)ccc2[nH]1	> 30	–
Cc1ccc2[nH]c(C(=O)c3cc4ccccc4[nH]3)cc2c1	7.5	–
COc1ccc(C(=O)Oc2ccc3[nH]c(C(=O)c4cc5ccccc5[nH]4)cc3c2)cc1	3.2	–
O=C(c1cc2ccccc2[nH]1)c1cc2cc(OCc3ccccc3)ccc2[nH]1	10	–
O=C(/C=C/c1ccccc1)Oc1ccc2[nH]c(C(=O)c3cc4ccccc4[nH]3)cc2c1	3.4	–
O=C(c1cc2ccccc2[nH]1)c1cc2cc(OC(=O)C(c3ccccc3)c3ccccc3)ccc2[nH]1	> 30	–
O=C(Oc1ccc2[nH]c(C(=O)c3cc4ccccc4[nH]3)cc2c1)c1cccc(Oc2ccccc2)c1	> 30	–
O=C(c1cc2ccccc2[nH]1)c1cc2cc(OC(=O)C3CC3)ccc2[nH]1	9.1	–
O=C(Cc1cccs1)Oc1ccc2[nH]c(C(=O)c3cc4ccccc4[nH]3)cc2c1	0.8	–

SMILES	IC50 [1] [µM]	also measured
O=C(Oc1ccc2[nH]c(C(=O)c3cc4ccccc4[nH]3)cc2c1)c1ccccc1	0.8	–
COc1ccc2[nH]c(C(=O)c3cc4ccccc4[nH]3)cc2c1	0.3	–
O=C(CCc1ccccc1)Oc1ccc2[nH]c(C(=O)c3cc4ccccc4[nH]3)cc2c1	1.2	–
COc1ccc2[nH]c(C(=O)c3cc4cc(OC)ccc4[nH]3)cc2c1	10	–
O=C(c1cc2ccccc2[nH]1)c1cc2cc(OCCCCCI)ccc2[nH]1	> 20	–
O=C(c1cc2ccccc2[nH]1)c1cc2cc(OC(=O)c3ccccc3Cl)ccc2[nH]1	4.6	–
COc1cc(C(=O)Oc2ccc3[nH]c(C(=O)c4cc5ccccc5[nH]4)cc3c2)cc(OC)c1OC	4.1	–
O=C(c1cc2ccccc2[nH]1)c1cc2cc(OC(=O)c3ccccc3Oc3ccccc3)ccc2[nH]1	> 30	–
COc1cccc(CC(=O)Oc2ccc3[nH]c(C(=O)c4cc5ccccc5[nH]4)cc3c2)c1	1	–
O=C(Oc1ccc2[nH]c(C(=O)c3cc4ccccc4[nH]3)cc2c1)c1cccnc1	1	–
O=C(c1cc2ccccc2[nH]1)c1cc2cc(OC(=O)C3CCC3)ccc2[nH]1	9.1	–
CC(=O)OC(C(=O)Oc1ccc2[nH]c(C(=O)c3cc4ccccc4[nH]3)cc2c1)c1ccccc1 (stereo not drawn)	0.9	–
O=C(c1cc2ccccc2s1)c1cc2ccccc2s1	> 30	–
CC(=O)Oc1ccc2[nH]c(C(=O)c3cc4ccccc4[nH]3)cc2c1	0.3	IC50 [2]: > 30 µM; IC50 [3]: 0.2 µM; IC50 [4]: > 100 µM; IC50 [5]: 0.1 µM; IC50 [6]: 4.9 µM; IC50 [7]: 0.07 µM; IC50 [8]: 0.3 µM; IC50 [9]: 17 µM; IC50 [10]: > 100 µM; IC50 [11]: > 30 µM
O=C(c1cc2ccccc2[nH]1)c1cc2cc(OCCN3CCCCC3)ccc2[nH]1	0.8	–
COc1ccc2cc(C(=O)c3cc4ccccc4[nH]3)[nH]c2c1	0.3	–
CN(C)CCCOc1ccc2[nH]c(C(=O)c3cc4ccccc4[nH]3)cc2c1	3.2	–
CC(=O)Oc1ccccc1C(=O)Oc1ccc2[nH]c(C(=O)c3cc4ccccc4[nH]3)cc2c1	2.2	–
CCC(=O)Oc1ccc2[nH]c(C(=O)c3cc4ccccc4[nH]3)cc2c1	0.9	–
O=C(c1cc2ccccc2[nH]1)c1cc2cc(O)ccc2[nH]1	0.2	IC50 [2]: > 30 µM; IC50 [3]: > 10 µM; IC50 [5]: 1 µM; IC50 [6]: 0.2 µM; IC50 [7]: 0.6 µM; IC50 [8]: 0.09 µM; IC50 [9]: > 100 µM; IC50 [10]: > 30 µM; IC50 [11]: > 30 µM
O=C(c1cc2ccccc2[nH]1)c1cc2cc(OCCCCI)ccc2[nH]1	5	–
COc1ccc2[nH]c(C(=O)c3cc4ccccc4o3)cc2c1	4	–
